Laboratory results reported in ChEMBL document CHEMBL1123394, “Systematic synthesis and biological evaluation of alpha- and beta-D-xylofuranosyl nucleosides of the five naturally occurring bases in nucleic acids and related analogues” (J Med Chem, 1986).
≈ marks a conversion by molar mass, not a printed value.

How the values were obtained:
Mus musculus [1] = experiment: Toxicity of compound against mice was determined at a concentration of 2000 mg/kg; type: organism-based; set-up: dose 2000 mg/kg; conditions: in vivo
Method in brief: (§1)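 Swiss mice (20-24 g) received a single intraperitoneal dose of 100-2,000 mg/kg. Compound was suspended in distilled water containing 0.2 g Tween 80 and 0.2 g (carboxymethyl)cellulose per 100 mL. Mice were followed for 14 days for acute toxicity.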

Mus musculus [2] = experiment: Toxicity of compound against mice was determined at a concentration of 250 mg/kg; type: organism-based; set-up: dose 250 mg/kg; conditions: in vivo; method in brief: as §1
Vero [3] = experiment: Antiviral activity was measured against forest virus in african green monkey kidney (Vero B) cells.; type: functional; conditions: Chlorocebus sabaeus
Method in brief: (§2)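 Inhibition of virus-induced cytopathogenicity scored in cell culture monolayers. Test compounds dissolved in growth medium at 100, 10, or 1 μg/mL or less.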

HeLa [4] = experiment: Concentration required for microscopically detectable alteration of the normal cell morphology in HeLa cells.; type: functional; conditions: Homo sapiens
Method in brief: (§3)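 Host-cell morphology inspected microscopically for detectable alteration, with compounds in growth medium at up to 200 or 400 μg/mL.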

[5] = Antiviral activity was measured against Vesicular stomatitis virus in rabbit kidney cells.; type: functional; conditions: Oryctolagus cuniculus
Method in brief: (§4)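 Inhibition of virus-induced cytopathogenicity in cell culture. Compounds were dissolved in growth medium at 100, 10 or 1 μg/mL or less.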

Vero [6] = experiment: Antiviral activity was measured against Sindbis virus in african green monkey kidney (Vero B) cells.; type: functional; conditions: Chlorocebus sabaeus; method in brief: as §2
[7] = Antiviral activity was measured against Vaccinia virus in rabbit kidney cells.; type: functional; conditions: Oryctolagus cuniculus; method in brief: as §4
WI-38 [8] = experiment: Antiviral activity was measured against Rhino virus-1A in human diploid (WI-38) cells.; type: functional; method in brief: as §2
[9] = Concentration required to reduce RNA synthesis in primary rabbit kidney cells using [3H-5]-Urd incorporation; type: functional; conditions: Oryctolagus cuniculus, read-out: ID50 (the source's name)
Method in brief: (§5)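 Primary rabbit kidney cells with compounds in growth medium at 100, 10, or 1 μg/mL or less. Cell number and incorporation of [3H-methyl]dThd (DNA), [3H-5]Urd (RNA) or [3H2-4,5]leucine (protein) measured. ID50 taken as the dose giving 50% reduction in cell number or in DNA, RNA or protein synthesis.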

[10] = Number of living cells on the proliferation of mouse myeloma cells SP2 was measured at concentration 100 ug/mL at 48 hr.; type: functional
Method in brief: (§6)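 Mouse myeloma SP2 cells seeded at 123 × 10^3 cells and exposed to compound at 1, 10 or 100 μg/mL in growth medium. Living cells counted at 0, 48 and 96 h alongside untreated controls.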

Mus musculus [11] = experiment: Toxicity of compound against mice was determined at a concentration of 1200 mg/kg; type: organism-based; set-up: dose 1200 mg/kg; conditions: in vivo; method in brief: as §1
Vero [12] = experiment: Antiviral activity was measured against Reo virus-1 in african green monkey kidney (Vero B) cells.; type: functional; conditions: Chlorocebus sabaeus; method in brief: as §2
HeLa [13] = experiment: Antiviral activity was measured against Coxsackie virus B4 in HeLa cells.; type: functional; conditions: Homo sapiens; method in brief: as §4
[14] = Number of living cells on the proliferation of mouse myeloma cells SP2 was measured at concentration 100 ug/mL at 96 h.; type: functional; method in brief: as §6
Mus musculus [15] = experiment: Efficacy expressed as number of surviving mice infected with herpetic encephalitis at dose of 0 mg/kg; type: functional
[16] = Concentration required to reduce DNA synthesis in primary rabbit kidney cells using [3H-Methyl]-dThd incorporation; type: functional; conditions: Oryctolagus cuniculus, read-out: ID50 (the source's name); method in brief: as §5
[17] = Concentration required for microscopically detectable alteration of the normal cell morphology in PRK cells.; type: functional; conditions: Oryctolagus cuniculus; method in brief: as §3
Mus musculus [18] = experiment: Toxicity of compound against mice was determined at a concentration of 100 mg/kg; type: organism-based; set-up: dose 100 mg/kg; conditions: in vivo; method in brief: as §1
Mus musculus [19] = species: Mus musculus; experiment: Efficacy expressed as number of surviving mice infected with herpetic encephalitis at dose of 75 mg.kg; type: functional
Method in brief: (§7)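 Young mice (10 g) were inoculated intracerebrally with 0.03 mL of herpes simplex virus suspension containing ca. 4 CCID50. Compound was given at 75 or 150 mg/kg per day as two daily intraperitoneal injections for 4 days. Read-out was the number of surviving mice.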

WI-38 [20] = experiment: Concentration required for microscopically detectable alteration of the normal cell morphology in Wi-38 cells.; type: functional; conditions: Homo sapiens; method in brief: as §3
[21] = Antiviral activity was measured against Herpes simplex virus (HSV-2 G) in rabbit kidney cells.; type: functional; conditions: Oryctolagus cuniculus; method in brief: as §2
Mus musculus [22] = experiment: Toxicity of compound against mice was determined at a concentration of 750 mg/kg; type: organism-based; set-up: dose 750 mg/kg; conditions: in vivo; method in brief: as §1
Mus musculus [23] = experiment: Efficacy expressed as number of surviving mice infected with herpetic encephalitis at dose of 150 mg/kg; type: functional; method in brief: as §7
Vero [24] = experiment: Concentration required for microscopically detectable alteration of the normal cell morphology in Vero B cells.; type: functional; conditions: Chlorocebus sabaeus; method in brief: as §3
[25] = Dose required to reduce primary rabbit kidney cell growth; type: functional; conditions: Oryctolagus cuniculus, read-out: ID50 (the source's name); method in brief: as §5
Vero [26] = experiment: Antiviral activity was measured against Parainfluenza virus-3 in african green monkey kidney (Vero B) cells.; type: functional; conditions: Chlorocebus sabaeus; method in brief: as §2
Vero [27] = experiment: Antiviral activity was measured against Coxsackie virus B4 in african green monkey kidney (Vero B) cells.; type: functional; conditions: Chlorocebus sabaeus; method in brief: as §2
WI-38 [28] = experiment: Antiviral activity was measured against Rhino virus-9 in human diploid (WI-38) cells.; type: functional; method in brief: as §2
[29] = Antiviral activity was measured against Herpes simplex virus (HSV-1 KOS) in rabbit kidney cells.; type: functional; conditions: Oryctolagus cuniculus; method in brief: as §4
[30] = Concentration required to reduce protein synthesis in primary rabbit kidney cells usingi [3H2-4,5]leucine incorporation; type: functional; conditions: Oryctolagus cuniculus, read-out: ID50 (the source's name); method in brief: as §5
HeLa [31] = experiment: Antiviral activity was measured against vesicular stomatitis virus in HeLa cells.; type: functional; conditions: Homo sapiens; method in brief: as §4
[32] = dose required to reduce primary rabbit kidney cell growth; type: functional; conditions: Oryctolagus cuniculus, read-out: ID50 (the source's name); method in brief: as §5
Mus musculus [33] = experiment: Efficacy expressed as number of surviving mice infected with herpetic encephalitis at dose of 150 mg/kg; T is Toxic; type: functional, organism-based; set-up: dose 150 mg/kg
[34] = Number of living cells on the proliferation of mouse myeloma cells SP2 was measured at concentration 100 ug/mL at 0h.; type: functional; method in brief: as §6

SMILES | MCC (Vero [3]) | MCC (HeLa [4]) | MCC [5] | MCC (Vero [6]) | MCC [7] | MCC (WI-38 [8]) | IC50 [9] | MCC (Vero [12]) | MCC (HeLa [13]) | Efficacy (Mus musculus [15]) | IC50 [16] | MCC [17] | Efficacy (Mus musculus [19]) | MCC (WI-38 [20]) | MCC [21] | MCC (Vero [24]) | MCC (Vero [26]) | MCC (Vero [27]) | MCC (WI-38 [28]) | MCC [29] | other results
Nc1ccn([C@@H]2O[C@H](CO)[C@H](O)[C@H]2O)c(=O)n1 | > 200 µg/mL | 200 µg/mL | > 100 µg/mL | > 40 µg/mL | 20 µg/mL | > 400 µg/mL | 60 µg/mL (≈ 247 µM) | > 100 µg/mL | > 100 µg/mL | 0 mg/kg | 84 µg/mL (≈ 345 µM) | > 200 µg/mL | 1 mg/kg | 400 µg/mL | 20 µg/mL | > 200 µg/mL | > 100 µg/mL | > 100 µg/mL | > 400 µg/mL | 20 µg/mL | No. of dead mice (Mus musculus [1]): 1; No. of dead mice (Mus musculus [2]): 0; No. of living cells [10]: 0.056; No. of dead mice (Mus musculus [11]): 0; No. of living cells [14]: 0; No. of dead mice (Mus musculus [18]): 0; No. of dead mice (Mus musculus [22]): 0; Efficacy (Mus musculus [23]): 2 mg/kg; IC50 [25]: 72 µg/mL (≈ 296 µM)
Nc1ncnc2c1ncn2[C@@H]1O[C@H](CO)[C@@H](O)[C@@H]1O [VIDARABINE] | > 100 µg/mL | ≥ 200 µg/mL | 70 µg/mL | > 100 µg/mL | 2 µg/mL | > 100 µg/mL | 15 µg/mL (≈ 56.1 µM) | 150 µg/mL | > 100 µg/mL | 0 mg/kg | 31 µg/mL (≈ 116 µM) | ≥ 200 µg/mL | 0 mg/kg | ≥ 100 µg/mL | 10 µg/mL | ≥ 200 µg/mL | 150 µg/mL | > 100 µg/mL | > 100 µg/mL | 20 µg/mL | No. of dead mice (Mus musculus [1]): 0; No. of dead mice (Mus musculus [2]): 0; IC50 [30]: > 200 µg/mL; No. of dead mice (Mus musculus [11]): 0; MCC (HeLa [31]): 150 µg/mL; No. of dead mice (Mus musculus [18]): 0; No. of dead mice (Mus musculus [22]): 0; Efficacy (Mus musculus [23]): 0 mg/kg; IC50 [32]: 27 µg/mL (≈ 101 µM)
Nc1nc(O)c2ncn([C@@H]3O[C@H](CO)[C@H](O)[C@H]3O)c2n1 | > 400 µg/mL | 400 µg/mL | > 200 µg/mL | > 400 µg/mL | 10 µg/mL | > 400 µg/mL | 61 µg/mL (≈ 215 µM) | > 400 µg/mL | > 200 µg/mL | 0 mg/kg | 71 µg/mL (≈ 251 µM) | > 200 µg/mL | 3 mg/kg | > 400 µg/mL | 70 µg/mL | > 400 µg/mL | > 400 µg/mL | > 400 µg/mL | > 400 µg/mL | 70 µg/mL | IC50 [30]: 148 µg/mL (≈ 523 µM); No. of living cells [10]: 0.024; Efficacy (Mus musculus [33]): Toxic; No. of living cells [14]: 0; No. of living cells [34]: 0.123; IC50 [32]: 62 µg/mL (≈ 219 µM)
